Consider 14 compounds from ChEMBL document CHEMBL1124076, “125I-labeled 8-phenylxanthine derivatives: antagonist radioligands for adenosine A1 receptors” (J Med Chem, 1988).

One assay deals with Adenosine A2 receptor (Homo sapiens, UniProt P29275+P29274). As to the kind of experiment: Inhibition of NECA binding to adenosine A2 receptor mediates reduced adenylate cyclase activity in human platelets.
Assay [1] has as its target T1, Adenosine receptor A1 (Bos taurus, UniProt P28190).
T1 sequence (P28190 whole entry): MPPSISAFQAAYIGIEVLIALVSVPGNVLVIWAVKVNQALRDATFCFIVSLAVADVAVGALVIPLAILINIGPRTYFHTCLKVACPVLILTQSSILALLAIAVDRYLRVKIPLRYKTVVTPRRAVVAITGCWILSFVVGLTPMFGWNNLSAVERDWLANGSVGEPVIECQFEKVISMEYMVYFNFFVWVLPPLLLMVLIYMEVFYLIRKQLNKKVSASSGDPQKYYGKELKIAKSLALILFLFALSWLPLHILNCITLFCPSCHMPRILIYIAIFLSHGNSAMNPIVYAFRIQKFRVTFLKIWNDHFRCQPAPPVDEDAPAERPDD
As to the kind of experiment: Displacement of [125-I]-labeled aminobenzyl adenosine binding to adenosine A1 receptor of bovine brain membranes. It counts as cell membranes. In short, it runs like this:
(§1)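 Bovine cerebral cortex membranes, pretreated with EDTA, at 0.5 mg protein/mL in 10 mM HEPES, 1 mM EDTA, 0.1 mM benzamidine, pH 7.4. Incubated 2-3 h at 21 °C, then filtered and washed with ice-cold 10 mM Tris-HCl pH 7.4. Nonspecific binding by 100 μM PIA, 1 mM theophylline or 1 μM IIIa.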

Assay [2] has as its target T2, Adenosine receptor A1 (Rattus norvegicus, UniProt P25099).
T2 sequence (P25099 whole entry): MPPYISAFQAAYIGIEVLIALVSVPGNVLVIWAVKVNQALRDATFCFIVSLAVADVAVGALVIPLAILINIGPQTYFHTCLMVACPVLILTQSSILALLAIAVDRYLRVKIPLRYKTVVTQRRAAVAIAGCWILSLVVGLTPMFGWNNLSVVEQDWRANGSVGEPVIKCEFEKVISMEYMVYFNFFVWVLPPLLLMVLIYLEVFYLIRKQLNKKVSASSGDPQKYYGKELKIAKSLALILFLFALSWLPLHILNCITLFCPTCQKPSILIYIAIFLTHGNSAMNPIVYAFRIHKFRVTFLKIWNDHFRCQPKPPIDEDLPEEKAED

Assay [3] has as its target T2, Adenosine receptor A1. As to the kind of experiment: Binding affinity to adenosine A1 receptor of rat brain membranes with 1 M NaCl by inhibition of [125-I]-IIIa binding.
Assay [4] addresses T1, Adenosine receptor A1. As to the kind of experiment: Binding affinity for adenosine A1 receptor as inhibition of [125-I]-labeled aminobenzyl adenosine binding to bovine brain membranes. The assay is classed as cell membranes. In short, it runs like this:
as §1

The target in assay [5] is T1, Adenosine receptor A1. The assay can be described thus: Binding affinity for adenosine A1 receptor using [125-I]-labeled aminobenzyl adenosine in bovine brain membranes. It counts as cell membranes. In outline:
as §1

`CCCn1c(=O)n(CCc2ccc(N)c(I)c2)c(=O)c2[nH]c(-c3ccc(OCC(=O)O)cc3)nc21` registered an inhibitory constant (Ki) at Adenosine A2 receptor of 20 µM. This compound had a Kd on Adenosine receptor A1 [1] of 3.1 µM.
On Adenosine A2 receptor, `Nc1ccc(CCn2c(=O)c3nc(-c4ccc(OCC(=O)O)cc4)[nH]c3n(CCc3ccc(N)cc3)c2=O)cc1` gave a Ki of more than 100 µM. In addition, binding at Adenosine receptor A1 [1] was characterised by a dissociation constant (Kd) of 3.59 µM.
The compound `CCCn1c(=O)c2nc(-c3ccc(OCC(=O)O)cc3)[nH]c2n(Cc2ccc(N)c(I)c2)c1=O` yielded a Ki on Adenosine A2 receptor of 0.7 µM. Also, the 50% inhibitory concentration (IC50) on Adenosine receptor A1 [2] amounted to 0.037 µM; at Adenosine receptor A1 [3], 0.003 µM. Further, binding on Adenosine receptor A1 [1] was characterised by a dissociation constant (Kd) of 0.037 µM.
On Adenosine A2 receptor, `CCCn1c(=O)n(Cc2ccc(N=[N+]=[N-])c(I)c2)c(=O)c2[nH]c(-c3ccc(OCC(=O)O)cc3)nc21` gave a Ki of 5.3 µM. The same compound came in with an equilibrium dissociation constant (Kd) on Adenosine receptor A1 [4] of 0.96 µM.
`CCCn1c(=O)c2[nH]c(-c3ccc(OCC(=O)O)cc3)nc2n(CCC)c1=O` returned a dissociation constant Kd at Adenosine receptor A1 [4] of 0.017 µM.
Compound `CCCn1c(=O)n(Cc2ccc(N)cc2)c(=O)c2[nH]c(-c3ccc(OCC(=O)O)cc3)nc21` had a Ki at Adenosine A2 receptor of 23 µM. Further, the IC50 on Adenosine receptor A1 [2] was 0.044 µM; at Adenosine receptor A1 [3] it was 0.0052 µM. Besides, the Kd at Adenosine receptor A1 [1] was found to be 0.044 µM.
Regarding `CCCn1c(=O)n(Cc2ccc(N)c(I)c2)c(=O)c2[nH]c(-c3ccc(OCC(=O)O)cc3)nc21`, at Adenosine A2 receptor, the inhibition constant Ki was found to be 1.8 µM. For the same compound, the Kd on Adenosine receptor A1 [1] came out at 0.16 µM.
Consider `CCCn1c(=O)c2nc(-c3ccc(OCC(=O)O)cc3)[nH]c2n(CCc2ccc(N)c(I)c2)c1=O`, for which, on Adenosine A2 receptor, the Ki turned out to be 5.3 µM. Further, at Adenosine receptor A1 [1], the Kd amounted to 0.029 µM.
For `CCCn1c(=O)n(CCc2ccc(N=[N+]=[N-])c(I)c2)c(=O)c2[nH]c(-c3ccc(OCC(=O)O)cc3)nc21`, the inhibitory constant (Ki) on Adenosine A2 receptor stood at 12.3 µM. Besides, the equilibrium dissociation constant (Kd) at Adenosine receptor A1 [4] was found to be 2.86 µM.
As for `CCCn1c(=O)n(CCc2ccc(N)cc2)c(=O)c2[nH]c(-c3ccc(OCC(=O)O)cc3)nc21`, at Adenosine A2 receptor, the Ki is 11.5 µM. In addition, the dissociation constant (Kd) at Adenosine receptor A1 [1] is 2.3 µM.
On Adenosine A2 receptor, `CCCn1c(=O)c2nc(-c3ccc(OCC(=O)O)cc3)[nH]c2n(Cc2ccc(N)cc2)c1=O` displayed a Ki of 1 µM. Further, the IC50 at Adenosine receptor A1 [2] was determined as 0.064 µM; on Adenosine receptor A1 [3], 0.0034 µM. For the same compound, on Adenosine receptor A1 [1], the Kd is 0.032 µM.
For the compound `CCCn1c(=O)c2nc(-c3ccc(OCC(=O)O)cc3)[nH]c2n(CCc2ccc(N=[N+]=[N-])c(I)c2)c1=O`, the inhibition constant (Ki) on Adenosine A2 receptor was determined as 5.4 µM. Moreover, binding at Adenosine receptor A1 [1] was put at a Kd of 0.024 µM.
`CCCn1c(=O)c2nc(-c3ccc(OCC(=O)O)cc3)[nH]c2n(CCc2ccc(N)cc2)c1=O`: the Ki at Adenosine A2 receptor is 11.5 µM. Moreover, the figures for the IC50 against Adenosine receptor A1 [2] and on Adenosine receptor A1 [3] were 0.037 µM and 0.0034 µM, respectively. At Adenosine receptor A1 [1], the affinity, expressed as Kd, was 0.06 µM.
As to `CCCn1c(=O)c2nc(-c3ccc(OCC(=O)O)cc3)[nH]c2n(Cc2ccc(N=[N+]=[N-])c(I)c2)c1=O`, the inhibition constant (Ki) on Adenosine A2 receptor came out at 2.1 µM. The compound also came in with a Kd on Adenosine receptor A1 [5] of 0.055 µM.

As usually defined, the Ki is a measure of affinity in units of concentration, obtained from inhibition or displacement. High values mean a looser hold on the target, low ones a stronger hold on the target. By Kd is commonly meant the constant that tells how readily two partners part at equilibrium. A higher Kd goes with lower affinity. As a reminder, the IC50 is the concentration needed to halve the response being measured. Low values mean greater potency in that assay, high ones weaker potency in that assay.
